Values joined by “and” are separate entries in the source; they are usually repeats but may differ in a detail not shown here. Identical values can stand only once.
System: S. cerevisiae growth in glycerol medium, OD600, 48 h
Assay: yeast growth reduction with glycerol carbon source – OD600, powder samples, set 3, dose response (AID 623969)
Method in brief: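 Material: S. cerevisiae yeast on glycerol | Timing: Compound exposure 48 h at 30 °C, static, humidified | Dosing: Pinned compound dilution series | Technique: Optical density at 600 nm | Benchmarks: Amphotericin B at 10 µM as positive control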

## CCOC(=O)N1C(=O)C2(CCCCC2)N(c2ccccc2)C1=S
  AC50: 0.02 µM

## C/C=C/[C@@H]1[C@H]2C[C@@H](C)CC[C@@H]2C(C)=C[C@H]1C(=O)c1c(O)c(-c2ccc(O)cc2)c[nH]c1=O
  AC50: 0.0335 µM

## CCOC(=O)N1C(=O)C2(CCCCC2)N(c2cccc(C)c2)C1=S
  AC50: 0.0276 µM

## CCOC(=O)N1C(=O)C2(CCCCC2)N(c2ccc(C#N)cc2)C1=S
  AC50: 0.00481 µM

## CC1/C=C/C=C\C=C\C=C\C=C\C=C\C=C\C(O[C@H]2OC(C)C(O)C(N)C2O)CC2OC(O)(CC(O)CC(O)C(O)CCC(O)CC(O)CC(=O)OC(C)C(C)C1O)CC(O)C2C(=O)O (stereo partly drawn)
  AC50: 0.234 µM

## CCOC(=O)N1C(=O)C2(CCCCC2)N(c2ccc(C)cc2)C1=S
  AC50: 0.015 µM and 0.0136 µM

## CCOC(=O)N1C(=O)C2(CCCCC2)N(c2ccc(Cl)cc2)C1=S
  AC50: 0.00826 µM

## CCOC(=O)N1C(=O)C2(CCCCC2)N(c2ccc(F)cc2)C1=S
  AC50: 0.00561 µM

— PubChem BioAssay AID623969 (Broad Institute, 2012)
